For test [1], the target named is T1, DNA topoisomerase 2-alpha (Homo sapiens, UniProt P11388). The experiment in a line: Inhibition of topoisomerase 2alpha in human SW620 organoids transfected with VimPro-GFP reporter assessed as reversion of epithelial-mesenchymal transition by measuring reduction in vimentin expression after 72 hrs by Hoechst 33342 staining based GFP reporter gene assay. Put shortly: (§1)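 SW620 cells stably carrying VimPro-GFP or EcadPro-mCherry (puromycin selected) grown as organoids and dosed 72 h. Stained with 16 μM Hoechst 33342 for 1 h and imaged as 15 z-layers, 26.5 μm apart. Nuclei segmented and GFP- or mCherry-positive cells counted above background thresholds. Percent positive cells normalised to DMSO.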
T1 sequence (P11388 whole entry): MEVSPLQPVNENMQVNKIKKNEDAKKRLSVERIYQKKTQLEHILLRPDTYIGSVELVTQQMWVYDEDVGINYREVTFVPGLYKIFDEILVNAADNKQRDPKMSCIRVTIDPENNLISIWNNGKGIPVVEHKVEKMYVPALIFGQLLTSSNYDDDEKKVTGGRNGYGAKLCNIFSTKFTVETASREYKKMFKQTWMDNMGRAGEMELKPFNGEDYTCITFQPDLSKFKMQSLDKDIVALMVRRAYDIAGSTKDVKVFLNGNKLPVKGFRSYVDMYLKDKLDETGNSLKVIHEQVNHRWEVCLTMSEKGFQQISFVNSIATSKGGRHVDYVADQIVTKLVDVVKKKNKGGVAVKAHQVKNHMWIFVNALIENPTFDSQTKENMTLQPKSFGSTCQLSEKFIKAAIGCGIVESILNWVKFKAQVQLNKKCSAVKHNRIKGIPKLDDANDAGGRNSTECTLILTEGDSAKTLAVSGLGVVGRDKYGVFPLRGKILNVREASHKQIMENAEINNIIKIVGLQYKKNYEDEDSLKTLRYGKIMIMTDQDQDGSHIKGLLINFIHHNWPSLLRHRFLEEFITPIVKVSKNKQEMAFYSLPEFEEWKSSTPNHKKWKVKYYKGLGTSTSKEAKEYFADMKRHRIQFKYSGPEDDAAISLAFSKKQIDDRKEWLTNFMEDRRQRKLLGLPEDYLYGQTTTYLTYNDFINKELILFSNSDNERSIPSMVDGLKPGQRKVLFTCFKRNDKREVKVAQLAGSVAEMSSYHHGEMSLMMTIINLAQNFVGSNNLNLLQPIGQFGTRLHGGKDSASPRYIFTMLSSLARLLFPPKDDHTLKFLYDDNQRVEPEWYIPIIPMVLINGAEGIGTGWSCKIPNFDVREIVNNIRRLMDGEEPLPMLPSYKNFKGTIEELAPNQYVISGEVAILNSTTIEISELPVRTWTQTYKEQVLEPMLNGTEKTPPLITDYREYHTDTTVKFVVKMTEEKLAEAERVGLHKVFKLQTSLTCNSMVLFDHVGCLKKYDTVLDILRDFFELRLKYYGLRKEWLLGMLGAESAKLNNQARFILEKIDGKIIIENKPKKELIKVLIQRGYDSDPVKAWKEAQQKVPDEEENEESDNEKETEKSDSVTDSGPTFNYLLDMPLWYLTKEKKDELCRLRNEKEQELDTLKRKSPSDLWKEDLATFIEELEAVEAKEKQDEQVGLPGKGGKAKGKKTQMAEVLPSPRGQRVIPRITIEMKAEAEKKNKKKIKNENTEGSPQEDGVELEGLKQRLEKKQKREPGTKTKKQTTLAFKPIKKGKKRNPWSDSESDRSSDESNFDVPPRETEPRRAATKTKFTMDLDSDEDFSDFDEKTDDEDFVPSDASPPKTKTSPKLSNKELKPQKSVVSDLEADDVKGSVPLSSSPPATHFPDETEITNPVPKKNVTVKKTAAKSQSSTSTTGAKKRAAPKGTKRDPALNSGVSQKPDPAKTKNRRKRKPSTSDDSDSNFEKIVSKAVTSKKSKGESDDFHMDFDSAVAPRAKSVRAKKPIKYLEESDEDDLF

For test [2], the target named is T1, DNA topoisomerase 2-alpha. The experiment in a line: Inhibition of topoisomerase 2alpha in human SW620 organoids transfected with EcadPro-RFP reporter assessed as reversion of epithelial-mesenchymal transition by measuring increase in E-cadherin expression after 72 hrs by Hoechst 33342 staining based mCherryRFP reporter gene assay. Summed up: as §1

With `CC(=O)Nc1ccc(-c2ccnc3c(O)c(NC(C)=O)ccc23)cc1`, the figures for the concentration for a half-maximal effect (EC50) in test [1] and in test [2] were 9.5 µM and 5.5 µM, respectively.
For `COc1cc(NC(C)=O)c(O)c2nccc(-c3ccccc3NC(=O)c3ccccc3)c12`, the values for the EC50 in test [1] and in test [2] were 4 µM and 9 µM, respectively.
The matching figures for `CC(=O)Nc1ccc2c(-c3cc(F)ccc3O)ccnc2c1O`: 1.2 µM and 1.6 µM.
`O=C(CN1CCOCC1)Nc1ccc2c(-c3cc4ccccc4o3)ccnc2c1O`: the results for the EC50 in test [1] and in test [2] were 1 µM and 3.3 µM, respectively.
In the case of `O=C(CCN1CCOCC1)Nc1ccc2c(-c3cc4ccccc4o3)ccnc2c1O`, the EC50 in test [1] was found to be 2.4 µM; in test [2], 3 µM.
The like results for `CC(C)(C)C(=O)Nc1ccc2c(-c3ccccc3)ccnc2c1O` were, in that order, 4.7 µM and 3.1 µM.
For the molecule `CC(=O)Nc1ccc2c(-c3cc4ccccc4o3)ccnc2c1O`, the EC50 in test [1] came out at 3.5 µM; in test [2], 5.4 µM.
The matching figures for `CC(=O)Nc1ccc2c(-c3ccoc3)ccnc2c1O`: 1.7 µM and 3.4 µM.
For the molecule `O=C(CCN1CCOCC1)Nc1ccc2c(-c3cc(F)ccc3O)ccnc2c1O`, the EC50 in test [1] turned out to be 1.9 µM; in test [2] it was 1.2 µM.
The like results for `CC(=O)Nc1ccc2c(-c3cccs3)ccnc2c1O` were, in that order, 1.2 µM and 1.1 µM.

Values taken from BindingDB's records for doi:10.1021/acs.jmedchem.9b01065 (Colorado State University, 2019).
